Experimental data published in ChEMBL document CHEMBL1137651 (Antimicrob Agents Chemother, 2007).
≈ marks a conversion by molar mass, not a printed value. Calls of active or inactive are those of the source. No cut-off for these calls is given here.

Experiments:
Homo sapiens [1] = assay: fCmax in Mycobacterium tuberculosis H37Rv ATCC 2517-infected patient serum at 600 mg/day, po; assay type: ADME, organism-based
Homo sapiens [2] = assay: fAUC (0 to infinity) in Mycobacterium tuberculosis H37Rv ATCC 2517-infected patient serum at 600 mg/day, po; assay type: ADME, organism-based
[3] = AUC (0 to 168 hrs) in Mycobacterium tuberculosis H37Rv ATCC 2517-infected patient serum at 600 mg/day, po; assay type: ADME, organism-based, Plasma; set-up: time < 168 hr, dose 600 mg/day, route oral; settings: human
Homo sapiens [4] = assay: fCmax in Mycobacterium tuberculosis H37Rv ATCC 2517-infected patient serum at 2100 mg, po administered twice a week; assay type: ADME, organism-based; settings: in vivo
Homo sapiens [5] = assay: fCmax in Mycobacterium tuberculosis H37Rv ATCC 2517-infected patient serum at 4200 mg, po administered once a week; assay type: ADME, organism-based; settings: in vivo
Homo sapiens [6] = assay: fAUC (0 to 168 hrs) in Mycobacterium tuberculosis H37Rv ATCC 2517-infected patient serum at 2100 mg, po administered twice a week; assay type: ADME, organism-based; settings: in vivo
Homo sapiens [7] = assay: fAUC (0 to 168 hrs) in Mycobacterium tuberculosis H37Rv ATCC 2517-infected patient serum at 4200 mg, po administered once a week; assay type: ADME, organism-based; settings: in vivo
[8] = AUC (0 to 168 hrs) in Mycobacterium tuberculosis H37Rv ATCC 2517-infected hollow fiber system based in vitro pharmacokinetic-pharmacodynamic tuberculosis model; assay type: ADME; set-up: time < 168 hr
Method in brief: (§1)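 Samples were cleaned up by solid-phase extraction and quantified by LC-MS (C18 column, 25 mM ammonium acetate/acetonitrile 58:42).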

[9] = AUC (0 to 168 hrs) in Mycobacterium tuberculosis H37Rv ATCC 2517-infected hollow fiber system based in vitro pharmacokinetic-pharmacodynamic tuberculosis model administered at dose simulating 4200 mg once weekly schedule; assay type: ADME; set-up: time < 168 hr, dose 4200 mg; method in brief: as §1
[10] = test system: Mycobacterium tuberculosis; assay: Antimycobacterial activity against Mycobacterium tuberculosis H37Rv ATCC 2517 infected in hollow fiber system based in vitro pharmacokinetic-pharmacodynamic tuberculosis model assessed as microbial killing administered at simulated dose of 600 mg/day for 7 days; assay type: functional
Method in brief: (§2)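 Hollow-fiber model at 37°C with 5% CO2. […] Schedules were daily for 7 days, twice weekly (day 0 and 3.5) or once weekly, plus an untreated control. Peripheral samples were taken daily for 7 days, saline-washed twice and plated on 7H10 agar; kill is relative to baseline.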

[11] = test system: Mycobacterium tuberculosis; assay: Post antibiotic effect against Mycobacterium tuberculosis H37Rv ATCC 2517 infected hollow fiber system based in vitro pharmacokinetic-pharmacodynamic tuberculosis model at 2 mg/L administered for 7 hrs; assay type: functional
Method in brief: (§3)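 Broth cultures grown 4 days were exposed at 10^6 CFU/ml to the stated concentration and duration. They were then washed twice by centrifugation (2,000 x g, 10 min) and resuspended in fresh broth, shaken at 37°C in 5% CO2, and sampled every other day for agar counts. PAE equals the time for exposed cultures to grow 1 log10 CFU/ml minus that for controls. The study was performed twice.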

[12] = test system: Mycobacterium tuberculosis; assay: Post antibiotic effect against Mycobacterium tuberculosis H37Rv ATCC 2517 infected hollow fiber system based in vitro pharmacokinetic-pharmacodynamic tuberculosis model at 7 mg/L administered for 1 hr; assay type: functional; method in brief: as §3
[13] = test system: Mycobacterium tuberculosis; assay: Post antibiotic effect against Mycobacterium tuberculosis H37Rv ATCC 2517 infected hollow fiber system based in vitro pharmacokinetic-pharmacodynamic tuberculosis model at 7 mg/L administered for 2 hrs; assay type: functional
[14] = test system: Mycobacterium tuberculosis; assay: Post antibiotic effect against Mycobacterium tuberculosis H37Rv ATCC 2517 infected hollow fiber system based in vitro pharmacokinetic-pharmacodynamic tuberculosis model at 14 mg/L administered for 0.5 hrs; assay type: functional; method in brief: as §3
[15] = test system: Mycobacterium tuberculosis; assay: Antimycobacterial activity against drug-sensitive Mycobacterium tuberculosis H37Rv ATCC 2517-infected hollow fiber system based in vitro pharmacokinetic-pharmacodynamic tuberculosis model assessed as rate constant for maximal bacterial growth; assay type: functional
[16] = test system: Mycobacterium tuberculosis; assay: Antimycobacterial activity against drug-sensitive Mycobacterium tuberculosis H37Rv ATCC 2517-infected hollow fiber system based in vitro pharmacokinetic-pharmacodynamic tuberculosis model assessed as concentration needed to achieve 50% effect on maximal growth rate; assay type: functional
[17] = test system: Mycobacterium tuberculosis; assay: Antimycobacterial activity against drug-sensitive Mycobacterium tuberculosis H37Rv ATCC 2517-infected hollow fiber system based in vitro pharmacokinetic-pharmacodynamic tuberculosis model assessed as sigmoidicity constant for drug effect on microbial growth; assay type: functional
[18] = test system: Mycobacterium tuberculosis; assay: Antimycobacterial activity against drug-sensitive Mycobacterium tuberculosis H37Rv ATCC 2517-infected hollow fiber system based in vitro pharmacokinetic-pharmacodynamic tuberculosis model assessed as rate constant for maximal bacterial kill; assay type: functional
[19] = test system: Mycobacterium tuberculosis; assay: Antimycobacterial activity against drug-sensitive Mycobacterium tuberculosis H37Rv ATCC 2517-infected hollow fiber system based in vitro pharmacokinetic-pharmacodynamic tuberculosis model assessed as concentration needed to achieve 50% maximal killing rate; assay type: functional
[20] = test system: Mycobacterium tuberculosis; assay: Antimycobacterial activity against drug-sensitive Mycobacterium tuberculosis H37Rv ATCC 2517-infected hollow fiber system based in vitro pharmacokinetic-pharmacodynamic tuberculosis model assessed as sigmoidicity constant for microbial killing; assay type: functional
[21] = Clearance in Mycobacterium tuberculosis H37Rv ATCC 2517-infected hollow fiber system based in vitro pharmacokinetic-pharmacodynamic tuberculosis model; assay type: ADME, organism-based
[22] = AUC in Mycobacterium tuberculosis H37Rv ATCC 2517-infected hollow fiber system based in vitro pharmacokinetic-pharmacodynamic tuberculosis model at 14 mg/L for 0.5 hrs; assay type: ADME
[23] = AUC in Mycobacterium tuberculosis H37Rv ATCC 2517-infected hollow fiber system based in vitro pharmacokinetic-pharmacodynamic tuberculosis model at 7 mg/L for 1 hr; assay type: ADME
[24] = AUC in Mycobacterium tuberculosis H37Rv ATCC 2517-infected hollow fiber system based in vitro pharmacokinetic-pharmacodynamic tuberculosis model at 7 mg/L for 2 hrs; assay type: ADME
[25] = AUC in Mycobacterium tuberculosis H37Rv ATCC 2517-infected hollow fiber system based in vitro pharmacokinetic-pharmacodynamic tuberculosis model at 2 mg/L for 7 hrs; assay type: ADME
[26] = test system: Mycobacterium tuberculosis; assay: Antimycobacterial activity against Mycobacterium tuberculosis H37Rv ATCC 2517 infected in hollow fiber system based in vitro pharmacokinetic-pharmacodynamic tuberculosis model assessed as microbial killing administered at simulated dose of 4200 mg, po once weekly; assay type: functional, organism-based; method in brief: as §2
[27] = test system: Mycobacterium tuberculosis; assay: Antimycobacterial activity against Mycobacterium tuberculosis H37Rv ATCC 2517 infected in hollow fiber system based in vitro pharmacokinetic-pharmacodynamic tuberculosis model assessed as microbial killing administered at simulated dose of 2100 mg, po twice weekly; assay type: functional, organism-based; method in brief: as §2
[28] = test system: Mycobacterium tuberculosis; assay: Drug uptake in Mycobacterium tuberculosis H37Rv ATCC 2517-infected hollow fiber system based in vitro pharmacokinetic-pharmacodynamic tuberculosis model; assay type: ADME, organism-based
Method in brief: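 Log-phase culture was adjusted to 10^6 CFU/ml in 7H9 broth held at 37°C or 0°C, then given 0, 2, 7 or 14 mg/liter drug. Samples taken at 0, 5, 15, 30 and 60 min were spun through silicone oil, and drug in the pellet was measured by LC-MS. Values at 0°C (cell-wall binding) were subtracted from those at 37°C. Cell volume was estimated from protein by BCA. Run in triplicate.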

[29] = test system: Mycobacterium tuberculosis; assay: microbe, parasite or virus in culture

CO[C@H]1/C=C/O[C@@]2(C)Oc3c(C)c(O)c4c(O)c(c(/C=N/N5CCN(C)CC5)c(O)c4c3C2=O)NC(=O)/C(C)=C\C=C\[C@H](C)[C@H](O)[C@@H](C)[C@@H](O)[C@@H](C)[C@H](OC(C)=O)[C@@H]1C [RIFAMPIN]
fCmax (Homo sapiens [1]): 2 mg/L
fAUC (Homo sapiens [2]): 16000 ng·h/mL
AUC at 168 h [3]: 112000 ng·h/mL
fCmax (Homo sapiens [4]): 7 mg/L
fCmax (Homo sapiens [5]): 14 mg/L
fAUC (Homo sapiens [6]): 112000 ng·h/mL
fAUC (Homo sapiens [7]): 112000 ng·h/mL
AUC(0-t) at 168 h [8]: 122000 ng·h/mL
AUC(0-t) at 168 h [9]: 14000 ng·h/mL
CFU [10]: 1.95 mL⁻¹
PAE [11]: 5.2 days
PAE [12]: 12 days
PAE [13]: 12.9 days
PAE [14]: 19.3 days
Kgmax [15]: 9.756 ×10⁻³ log10CFU/ml/hr
C50g [16]: 1932 mg/L
Hg [17]: 0.361
Kkmax [18]: 15.829 ×10⁻³ log10CFU/ml/hr
C50k [19]: 7.652 mg/L
Hk [20]: 1.388
CL [21]: 99 L/h
AUC at 0.5 h, 14 mg/L [22]: 7000 ng·h/mL
AUC at 1 h, 7 mg/L [23]: 7000 ng·h/mL
AUC at 2 h, 7 mg/L [24]: 14000 ng·h/mL
AUC at 7 h, 2 mg/L [25]: 14000 ng·h/mL
Activity [26]: Active
Activity [27]: Active
Drug uptake [28]: Dose-dependent effect
MIC90 [29]: 0.125 µg/mL (≈ 0.152 µM)
